Holding throughout (type): functional
Experiment [1] is described as follows: Cytotoxicity against human Gurav cells after 48 hrs by SRB. The note with it: for TGI: read-out: pTGI. The essentials:
(§1)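 Cells kept in RPMI 1640 with 10% FBS and 2 mM L-glutamine, plated at 5000 cells/well and incubated 24 h at 37 °C, 5% CO2. A time-zero plate was TCA-fixed at dosing. DMSO stocks were diluted in medium into four 10-fold concentrations, 10^-4 to 10^-7 M. Exposure lasted 48 h continuously, then cells were fixed in cold TCA, stained with 0.4% SRB and eluted with 10 mM Tris. A540 was read. GI50 = [(Ti−Tz)/(C−Tz)]×100 = 50; TGI from Ti = Tz.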

For a further experiment, the system named is K562. As to the kind of experiment: Cytotoxicity against human K562 cells after 48 hrs by SRB. The conditions noted are these: K562, 48 h; for TGI: read-out: pTGI. The method, boiled down:
as §1

In the next experiment the test system is PC-3. In words: Cytotoxicity against human PC3 cells after 48 hrs by SRB. The conditions noted are these: PC-3, 48 h; for TGI: read-out: pTGI. The method, boiled down:
as §1

The next experiment concerns HepG2. As to the kind of experiment: Cytotoxicity against human HepG2 cells after 48 hrs by SRB. The note with it: HepG2, 48 h; for TGI: read-out: pTGI. The essentials:
as §1

The next experiment relates to MCF7. In words: Cytotoxicity against human MCF7 cells after 48 hrs by SRB. The note with it: MCF7, 48 h; for TGI: read-out: pTGI. The essentials:
as §1

The subject of a further experiment is HOP-62. In words: Cytotoxicity against human HOP62 cells after 48 hrs by SRB. The note with it: HOP-62, 48 h; for TGI: read-out: pTGI. The essentials: as §1
In another experiment the test system is KB. As to the kind of experiment: Cytotoxicity against human KB cells after 48 hrs by SRB. The note with it: for TGI: read-out: pTGI. The method, boiled down: as §1

One may read the GI50 as the concentration at which growth is held to half of that of the control.

Regarding `Cc1cc(NC(=O)COc2ccc(/C=C3\SC(=O)NC3=O)cc2)no1`, the GI50 is 38.9 µM in experiment [1] (Homo sapiens, Gurav, 48 h); 2750 nM in the experiment on K562; over 100 µM with PC-3; over 100 µM in the experiment with HepG2; 39.8 µM with MCF7; over 100 µM in the experiment on HOP-62. For the same compound, the GI50 in the experiment on KB is over 100 µM. In addition, the TGI was over 100 µM in experiment [1] (Homo sapiens, Gurav, 48 h); over 100 µM with K562; over 100 µM in the experiment with PC-3; over 100 µM in the experiment on HepG2; over 100 µM in the experiment on MCF7; over 100 µM with HOP-62. Also, in the experiment with KB, the TGI is over 100 µM.
As to `Cc1c(NC(=O)COc2ccc(/C=C3\SC(=O)NC3=O)cc2)c(=O)n(-c2ccccc2)n1C`, the GI50 in experiment [1] (Homo sapiens, Gurav, 48 h) is over 100 µM; in the experiment with K562, over 100000 nM; in the experiment on PC-3 it was over 100 µM; with HepG2, over 100 µM; with MCF7, over 100 µM; with HOP-62, 0.186 µM. In the experiment with KB, this compound gave a GI50 of over 100 µM. Besides, the TGI in experiment [1] (Homo sapiens, Gurav, 48 h) is over 100 µM; in the experiment with K562 it was over 100 µM; in the experiment with PC-3, over 100 µM; in the experiment with HepG2, over 100 µM; with MCF7, over 100 µM; in the experiment on HOP-62 it was over 100 µM. Moreover, the TGI in the experiment on KB was over 100 µM.
Regarding `O=C1NC(=O)/C(=C/c2ccc(OCC(=O)N3c4ccccc4Sc4ccccc43)cc2)S1`, the 50% growth inhibitory concentration (GI50) is over 100 µM in experiment [1] (Homo sapiens, Gurav, 48 h); over 100000 nM in the experiment with K562; 29.5 µM with PC-3; over 100 µM in the experiment on HepG2; 29.5 µM with MCF7; over 100 µM in the experiment with KB. Besides, the TGI in experiment [1] (Homo sapiens, Gurav, 48 h) is over 100 µM; in the experiment with K562 it was over 100 µM; in the experiment with PC-3 it was over 100 µM; with HepG2, over 100 µM; in the experiment on MCF7, over 100 µM; in the experiment with KB it was over 100 µM.
Take `Cc1cnc(NC(=O)COc2ccc(/C=C3\SC(=O)NC3=O)cc2)s1`: the GI50 in the experiment with K562 was 2240 nM; with HepG2, over 100 µM; in the experiment with MCF7, over 100 µM; with HOP-62 it was 30.9 µM; with KB it was over 100 µM. In addition, the TGI with K562, in the experiment on HepG2, in the experiment on MCF7, with HOP-62 and in the experiment on KB was over 100 µM throughout.
On to `O=C(COc1ccc(/C=C2\SC(=O)NC2=O)cc1)Nc1ccccn1`, for which the 50% growth inhibitory concentration (GI50) is over 100 µM in experiment [1] (Homo sapiens, Gurav, 48 h); over 100000 nM in the experiment with K562; 29.5 µM in the experiment with PC-3; over 100 µM in the experiment with HepG2; 29.5 µM in the experiment with MCF7; 2.29 µM in the experiment on HOP-62. In addition, the 50% growth inhibitory concentration (GI50) with KB is over 100 µM. The TGI in experiment [1] (Homo sapiens, Gurav, 48 h) is over 100 µM; with K562 it was over 100 µM; in the experiment with PC-3, over 100 µM; in the experiment on HepG2, over 100 µM; in the experiment with MCF7, over 100 µM; in the experiment with HOP-62 it was over 100 µM. Moreover, the TGI in the experiment on KB was over 100 µM.
Turning to `O=C(COc1ccc(/C=C2\SC(=O)NC2=O)cc1)Nc1nc2ccccc2s1`, the GI50 in experiment [1] (Homo sapiens, Gurav, 48 h) was over 100 µM; in the experiment on K562, over 100000 nM; with PC-3, 28.2 µM; in the experiment with HepG2 it was over 100 µM; in the experiment on MCF7, 25.1 µM; in the experiment with KB it was over 100 µM. The TGI was over 100 µM in experiment [1] (Homo sapiens, Gurav, 48 h); over 100 µM in the experiment on K562; over 100 µM with PC-3; over 100 µM with HepG2; over 100 µM in the experiment with MCF7; over 100 µM with KB.
As to `COc1cccc2c1C(=O)c1c(O)c3c(c(O)c1C2=O)C[C@@](O)(C(=O)CO)C[C@@H]3O[C@H]1C[C@H](N)[C@H](O)[C@H](C)O1` [DOXORUBICIN], the GI50 is 0.107 µM in experiment [1]; 0.158 µM in experiment [1] (Homo sapiens, Gurav, 48 h); 2570 nM in the experiment on K562; under 0.1 µM in the experiment on HepG2; under 0.1 µM in the experiment on KB. Also, the TGI in the experiment with K562 is over 100 µM.
Turning to `O=C1NC(=O)/C(=C\c2ccc(OCC(=O)N3C(=O)c4ccccc4S3(=O)=O)cc2)S1`, the GI50 in experiment [1] (Homo sapiens, Gurav, 48 h) is 31.6 µM; in the experiment with K562, 2690 nM; in the experiment on PC-3 it was over 100 µM; in the experiment with HepG2 it was over 100 µM; in the experiment on MCF7, 37.2 µM; in the experiment with HOP-62, over 100 µM. In addition, in the experiment on KB, the GI50 is over 100 µM. The TGI was over 100 µM in experiment [1] (Homo sapiens, Gurav, 48 h); over 100 µM in the experiment on K562; over 100 µM in the experiment with PC-3; over 100 µM in the experiment on HepG2; over 100 µM with MCF7; over 100 µM in the experiment on HOP-62. Moreover, in the experiment with KB, the TGI is over 100 µM.
For the compound `O=C(COc1ccc(/C=C2\SC(=O)NC2=O)cc1)Nc1cccc(C(F)(F)F)c1`, the GI50 was 191 nM with K562; 2.51 µM in the experiment with PC-3; over 100 µM in the experiment on HepG2; over 100 µM with HOP-62; 2.24 µM with KB. The TGI with K562, in the experiment on PC-3, in the experiment on HepG2, with HOP-62 and in the experiment on KB was over 100 µM each time.
In the case of `O=C(COc1ccc(/C=C2\SC(=O)NC2=O)cc1)Nc1ncc([N+](=O)[O-])s1`, the GI50 was over 100 µM in experiment [1] (Homo sapiens, Gurav, 48 h); over 100000 nM in the experiment on K562; over 100 µM in the experiment on PC-3; over 100 µM in the experiment with HepG2; over 100 µM in the experiment with MCF7; over 100 µM in the experiment with HOP-62. In the experiment with KB, this compound had a GI50 of over 100 µM. For the same compound, the TGI in experiment [1] (Homo sapiens, Gurav, 48 h) was over 100 µM; in the experiment with K562, over 100 µM; in the experiment on PC-3, over 100 µM; with HepG2, over 100 µM; with MCF7, over 100 µM; in the experiment on HOP-62, over 100 µM. Besides, the TGI in the experiment with KB is over 100 µM.
As to `CCCCC1=NC2(CCCC2)C(=O)N1C(=O)COc1ccc(/C=C2/SC(=O)NC2=O)cc1`, the GI50 was over 100 µM in experiment [1] (Homo sapiens, Gurav, 48 h); over 100000 nM in the experiment with K562; over 100 µM with PC-3; over 100 µM with HepG2; 28.2 µM in the experiment on MCF7; 29.5 µM in the experiment on HOP-62. Also, in the experiment on KB, the GI50 was over 100 µM. Besides, the TGI in experiment [1] (Homo sapiens, Gurav, 48 h) was over 100 µM; with K562, over 100 µM; in the experiment with PC-3, over 100 µM; in the experiment on HepG2, over 100 µM; with MCF7 it was over 100 µM; with HOP-62, over 100 µM. Further, the TGI with KB is over 100 µM.

The values are drawn from ChEMBL document CHEMBL1250473, “Synthesis and primary cytotoxicity evaluation of new 5-benzylidene-2,4-thiazolidinedione derivatives” (2010).
